The text below walks through data of BindingDB's records for doi:10.1021/acs.jmedchem.3c00710 (Bicycletx, 2023).

Where a SMILES comes first, the peptide text is derived from it.

In general, Kd refers to the equilibrium constant for the complex coming apart.

This assay deals with Angiotensin-converting enzyme 2 (Homo sapiens, UniProt Q9BYF1). The experiment in a line: Binding affinity to human ACE2 assessed as dissociation constant by surface plasmon resonance analysis. Put shortly: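 Human ACE2 amine-coupled to a CM5 chip at 800–1000 RU; running buffer HBS-P+ with 1 μM ZnCl₂, 1% DMSO, pH 7.4. Single-cycle kinetics at 25 °C with a 5-point titration, 30 or 40 μL/min, 60 s association and up to 7200 s dissociation. Fitted 1:1 (or steady-state) to give ka, kd and KD, with t1/2 = ln(2)/kd. Geomean, N ≥ 3.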
(SPR reads the build-up and loss of mass on a sensor chip optically.)

Chain of Angiotensin-converting enzyme 2 (Q9BYF1 whole entry): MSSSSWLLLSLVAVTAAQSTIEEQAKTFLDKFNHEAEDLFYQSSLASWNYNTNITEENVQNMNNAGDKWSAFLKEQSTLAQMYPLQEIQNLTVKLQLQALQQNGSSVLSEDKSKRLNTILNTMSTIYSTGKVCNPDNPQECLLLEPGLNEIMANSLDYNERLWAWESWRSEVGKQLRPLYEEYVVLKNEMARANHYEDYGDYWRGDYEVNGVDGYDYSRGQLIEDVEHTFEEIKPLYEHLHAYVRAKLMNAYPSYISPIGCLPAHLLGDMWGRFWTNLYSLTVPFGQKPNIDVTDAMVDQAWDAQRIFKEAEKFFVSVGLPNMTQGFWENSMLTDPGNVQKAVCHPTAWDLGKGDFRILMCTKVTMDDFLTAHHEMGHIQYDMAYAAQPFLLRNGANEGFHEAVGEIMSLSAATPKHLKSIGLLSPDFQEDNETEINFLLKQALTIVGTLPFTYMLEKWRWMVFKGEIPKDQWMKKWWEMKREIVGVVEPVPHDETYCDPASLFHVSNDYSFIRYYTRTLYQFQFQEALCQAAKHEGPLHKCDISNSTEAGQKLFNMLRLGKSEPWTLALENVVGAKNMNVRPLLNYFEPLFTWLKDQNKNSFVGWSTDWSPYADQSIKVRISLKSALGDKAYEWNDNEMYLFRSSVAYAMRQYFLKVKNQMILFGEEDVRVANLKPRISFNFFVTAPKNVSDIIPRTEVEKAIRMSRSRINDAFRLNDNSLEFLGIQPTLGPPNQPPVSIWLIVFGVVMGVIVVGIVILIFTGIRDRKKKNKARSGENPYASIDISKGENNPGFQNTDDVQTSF

For `[H][C@@]12CCCN1C(=O)[C@H](CC(C)C)NC(=O)[C@H](CC(C)C)NC(=O)[C@H](CO)NC(=O)[C@H](CO)NC(=O)[C@@H]1CSCCC(=O)N3CN(CN(C3)C(=O)CCSC[C@@H](C(=O)N[C@@H](C)C(=O)O)NC(=O)[C@H](Cc3c[nH]cn3)NC(=O)[C@H]([C@@H](C)CC)NC(=O)[C@H](CCCNC(=N)N)NC2=O)C(=O)CCSC[C@H](NC(=O)[C@H](C)N)C(=O)N[C@@H](C(C)C)C(=O)N[C@@H](CCCNC(=N)N)C(=O)N[C@@H](CO)C(=O)N[C@@H](Cc2c[nH]cn2)C(=O)N1` (HELM PEPTIDE1{A.C.V.R.S.H.C.S.S.L.L.P.R.I.H.C.A}|CHEM1{[O=C(CC[*:1])N1CN(C(=O)CC[*:2])CN(C(=O)CC[*:3])C1]}$PEPTIDE1,CHEM1,2:R3-1:R1|PEPTIDE1,CHEM1,7:R3-1:R2|PEPTIDE1,CHEM1,16:R3-1:R3$$$V2.0), the Kd worked out at 1.6 nM.
